From ChEMBL document CHEMBL5661979, “Pharmacological inhibition of BMK1 suppresses tumor growth through promyelocytic leukemia protein” (Cancer Cell, 2010) come the findings set out here.

The target of data set [1] is Serine/threonine-protein kinase Chk1 (Homo sapiens, UniProt O14757). In words: Inhibition of CHK1 inactive site in human HeLa cells lysate pre incubated for 15 mins followed by ATP acyl phosphate probe addition and measured after 10 mins by LC-MS/MS analysis. It is filed as subcellular.
For data set [2], the target named is 5'-AMP-activated protein kinase catalytic subunit alpha-2 (Homo sapiens, UniProt P54646). Nature of the data set: Inhibition of AMPKalpha2 in human HeLa cells lysate pre incubated for 15 mins followed by ADP acyl phosphate probe addition and measured after 10 mins by LC-MS/MS analysis. It counts as subcellular. Summed up:
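HeLa cell lysates (5 mg/mL total protein) were preincubated with inhibitor at 0, 0.8, 2, 10 or 50 μM for 15 min. ATP or ADP acylphosphate probe was then added (5 μM final) for 10 min, and reactions were stopped with urea. Up to four fragment ions per kinase probe-peptide were quantified by targeted MS. % inhibition was taken relative to untreated lysate. Run in duplicate.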

Data set [3] has as its target Serine/threonine-protein kinase 38-like (Homo sapiens, UniProt Q9Y2H1). In words: Inhibition of NDR2 in human HeLa cells lysate pre incubated for 15 mins followed by ADP acyl phosphate probe addition and measured after 10 mins by LC-MS/MS analysis. It counts as subcellular.
The nature of data set [4]: Inhibition of NEK6/7 in human HeLa cells lysate pre incubated for 15 mins followed by ADP acyl phosphate probe addition and measured after 10 mins by LC-MS/MS analysis. It counts as subcellular.
In data set [5] the target is Serine/threonine-protein kinase Sgk1 (Homo sapiens, UniProt O00141). Nature of the data set: Inhibition of SGK1 in human HeLa cells lysate pre incubated for 15 mins followed by ADP acyl phosphate probe addition and measured after 10 mins by LC-MS/MS analysis. It is filed as subcellular.
The nature of data set [6]: Volume of distribution at steady state in Sprague-Dawley rat at 1 mg/kg, iv measured up to 8 hrs by LC-MS/MS analysis. Conditions: in vivo, read-out: Vdss. It counts as ADME, organism-based.
The target in data set [7] is T1, Serine/threonine-protein kinase 4 (Homo sapiens) (UniProt Q13043).
T1 sequence (whole entry): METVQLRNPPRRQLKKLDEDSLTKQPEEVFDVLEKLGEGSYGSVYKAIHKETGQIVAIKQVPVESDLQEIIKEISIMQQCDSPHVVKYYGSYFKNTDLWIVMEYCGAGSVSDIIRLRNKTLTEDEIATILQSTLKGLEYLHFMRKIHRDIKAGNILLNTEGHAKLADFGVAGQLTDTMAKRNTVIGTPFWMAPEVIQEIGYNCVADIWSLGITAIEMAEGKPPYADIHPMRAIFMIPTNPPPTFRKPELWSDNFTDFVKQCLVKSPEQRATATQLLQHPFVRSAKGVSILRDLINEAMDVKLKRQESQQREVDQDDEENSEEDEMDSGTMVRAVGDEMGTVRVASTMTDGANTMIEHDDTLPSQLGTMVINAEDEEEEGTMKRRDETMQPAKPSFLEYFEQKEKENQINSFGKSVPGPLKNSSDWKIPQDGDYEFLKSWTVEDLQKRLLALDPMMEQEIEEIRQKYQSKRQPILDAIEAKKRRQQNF
Nature of the data set: Inhibition of MST1 in human HeLa cells lysate at 50 uM pre incubated for 15 mins followed by ADP acyl phosphate probe addition and measured after 10 mins by LC-MS/MS analysis relative to control. It counts as subcellular. Conditions: time 25.0 min.

Data set [8] has as its target DNA-dependent protein kinase catalytic subunit (Homo sapiens, UniProt P78527). Nature of the data set: Inhibition of PRKDC in human HeLa cells lysate at 10 uM pre incubated for 15 mins followed by ADP acyl phosphate probe addition and measured after 10 mins by LC-MS/MS analysis relative to control. It is filed as subcellular. Conditions: time 25.0 min.
For data set [9], the target named is Serine/threonine-protein kinase B-raf (Homo sapiens, UniProt P15056). Nature of the data set: Inhibition of BRAF in human HeLa cells lysate at 10 uM pre incubated for 15 mins followed by ADP acyl phosphate probe addition and measured after 10 mins by LC-MS/MS analysis relative to control. It counts as subcellular. Conditions: time 25.0 min. Summed up: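 KiNativ-type profiling in HeLa lysate (5 mg/mL total protein). Lysate preincubated 15 min with inhibitor at 50, 10, 2, 0.8 or 0 μM, then ATP or ADP acylphosphate probe added (5 μM final) for 10 min. Reaction stopped with urea and analysed by targeted MS, using up to four fragment ions per kinase peptide-probe conjugate. % inhibition calculated against untreated lysate. Duplicate reactions.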

Data set [10] deals with T2, Interleukin-1 receptor-associated kinase 4 (Homo sapiens) (UniProt Q9NWZ3).
T2 sequence (whole entry): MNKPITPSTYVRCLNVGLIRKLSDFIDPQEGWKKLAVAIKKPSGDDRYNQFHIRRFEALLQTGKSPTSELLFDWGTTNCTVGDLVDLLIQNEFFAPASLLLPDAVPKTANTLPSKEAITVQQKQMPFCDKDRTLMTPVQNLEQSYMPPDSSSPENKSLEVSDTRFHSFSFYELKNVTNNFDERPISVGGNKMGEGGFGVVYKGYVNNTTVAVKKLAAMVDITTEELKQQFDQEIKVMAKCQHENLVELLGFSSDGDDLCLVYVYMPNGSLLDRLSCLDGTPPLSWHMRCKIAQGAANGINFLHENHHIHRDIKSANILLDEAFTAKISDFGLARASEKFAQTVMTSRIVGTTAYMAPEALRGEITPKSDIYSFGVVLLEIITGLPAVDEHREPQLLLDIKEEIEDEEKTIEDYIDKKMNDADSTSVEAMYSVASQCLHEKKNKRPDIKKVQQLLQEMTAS
In words: Inhibition of IRAK4 in human HeLa cells lysate at 2 uM pre incubated for 15 mins followed by ADP acyl phosphate probe addition and measured after 10 mins by LC-MS/MS analysis relative to control. It is filed as subcellular. Conditions: time 25.0 min.

The target in data set [11] is Serine/threonine-protein kinase Chk2 (Homo sapiens, UniProt O96017). Nature of the data set: Inhibition of CHK2 in human HeLa cells lysate at 2 uM pre incubated for 15 mins followed by ADP acyl phosphate probe addition and measured after 10 mins by LC-MS/MS analysis relative to control. Conditions: time 25.0 min. It is filed as subcellular.
Data set [12] addresses SRSF protein kinase 1 (Homo sapiens, UniProt Q96SB4). In words: Inhibition of SRPK1 in human HeLa cells lysate at 50 uM pre incubated for 15 mins followed by ATP acyl phosphate probe addition and measured after 10 mins by LC-MS/MS analysis relative to control. It is filed as subcellular. Conditions: time 25.0 min.
Data set [13] deals with Interferon-induced, double-stranded RNA-activated protein kinase (Homo sapiens, UniProt P19525). In words: Inhibition of PKR in human HeLa cells lysate at 50 uM pre incubated for 15 mins followed by ATP acyl phosphate probe addition and measured after 10 mins by LC-MS/MS analysis relative to control. It counts as subcellular. Conditions: time 25.0 min.
A short description of data set [14]: Inhibition of MST4/YSK1 in human HeLa cells lysate at 10 uM pre incubated for 15 mins followed by ATP acyl phosphate probe addition and measured after 10 mins by LC-MS/MS analysis relative to control. Conditions: 25 min, condition cancer.
A short description of data set [15]: Toxicity in C57Bl/6 mouse assessed as effect on alkaline phosphatase level at 50 mg/kg, ip for 14 days (reference value: 51 U/L). It counts as organism-based. Conditions: in vivo, 336 h, time 14 day.
A short description of data set [16]: Toxicity in C57Bl/6 mouse assessed as effect on total protein level at 50 mg/kg, ip for 14 days (reference value: 5.8 g/dl). Conditions: in vivo, 336 h, time 14 day. It is filed as organism-based.

Chain of Serine/threonine-protein kinase 38-like (Q9Y2H1 whole entry): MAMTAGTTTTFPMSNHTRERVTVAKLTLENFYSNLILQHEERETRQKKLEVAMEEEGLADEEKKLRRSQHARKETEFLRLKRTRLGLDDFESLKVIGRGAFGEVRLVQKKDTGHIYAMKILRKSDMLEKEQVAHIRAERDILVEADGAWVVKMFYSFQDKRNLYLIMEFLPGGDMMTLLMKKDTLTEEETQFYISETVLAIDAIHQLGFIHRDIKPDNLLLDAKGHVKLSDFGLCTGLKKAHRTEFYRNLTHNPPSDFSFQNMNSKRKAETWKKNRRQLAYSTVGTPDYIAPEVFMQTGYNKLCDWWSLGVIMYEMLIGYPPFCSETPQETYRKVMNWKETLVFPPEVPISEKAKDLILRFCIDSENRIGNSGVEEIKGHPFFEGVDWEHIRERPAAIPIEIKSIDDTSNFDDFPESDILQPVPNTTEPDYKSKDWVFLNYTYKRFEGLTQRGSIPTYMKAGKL
Chain of Serine/threonine-protein kinase Chk2 (O96017 whole entry): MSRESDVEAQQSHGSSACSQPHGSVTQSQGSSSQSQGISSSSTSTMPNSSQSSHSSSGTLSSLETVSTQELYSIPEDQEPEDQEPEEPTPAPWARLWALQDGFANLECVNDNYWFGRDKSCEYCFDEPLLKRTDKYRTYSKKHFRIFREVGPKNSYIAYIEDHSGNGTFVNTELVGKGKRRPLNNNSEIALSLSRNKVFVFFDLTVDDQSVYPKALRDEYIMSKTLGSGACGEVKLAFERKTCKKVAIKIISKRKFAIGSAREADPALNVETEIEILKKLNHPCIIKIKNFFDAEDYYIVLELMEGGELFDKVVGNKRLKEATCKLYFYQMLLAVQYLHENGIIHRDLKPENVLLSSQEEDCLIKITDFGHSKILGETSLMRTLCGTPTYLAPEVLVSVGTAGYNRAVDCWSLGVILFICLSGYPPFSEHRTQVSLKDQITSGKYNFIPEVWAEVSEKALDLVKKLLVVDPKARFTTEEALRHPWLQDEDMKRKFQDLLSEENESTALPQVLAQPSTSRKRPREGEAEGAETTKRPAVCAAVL
Chain of SRSF protein kinase 1 (Q96SB4 whole entry): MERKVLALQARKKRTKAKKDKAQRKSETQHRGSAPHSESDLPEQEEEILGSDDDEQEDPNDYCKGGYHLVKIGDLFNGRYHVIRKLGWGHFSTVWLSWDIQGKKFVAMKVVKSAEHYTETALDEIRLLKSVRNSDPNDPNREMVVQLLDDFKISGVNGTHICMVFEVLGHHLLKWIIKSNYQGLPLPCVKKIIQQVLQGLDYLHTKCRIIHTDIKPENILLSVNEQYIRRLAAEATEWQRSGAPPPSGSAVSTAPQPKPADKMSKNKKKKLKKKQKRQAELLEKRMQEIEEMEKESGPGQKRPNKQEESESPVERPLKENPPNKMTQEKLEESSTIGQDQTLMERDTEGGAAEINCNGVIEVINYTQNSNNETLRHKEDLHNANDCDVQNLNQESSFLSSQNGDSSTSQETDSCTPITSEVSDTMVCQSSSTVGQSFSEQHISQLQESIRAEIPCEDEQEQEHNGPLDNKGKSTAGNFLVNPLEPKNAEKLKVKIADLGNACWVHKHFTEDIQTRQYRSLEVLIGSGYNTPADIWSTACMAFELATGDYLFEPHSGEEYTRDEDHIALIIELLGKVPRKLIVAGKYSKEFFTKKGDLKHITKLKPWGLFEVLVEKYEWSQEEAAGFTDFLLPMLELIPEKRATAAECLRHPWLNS
Chain of Serine/threonine-protein kinase Chk1 (O14757 whole entry): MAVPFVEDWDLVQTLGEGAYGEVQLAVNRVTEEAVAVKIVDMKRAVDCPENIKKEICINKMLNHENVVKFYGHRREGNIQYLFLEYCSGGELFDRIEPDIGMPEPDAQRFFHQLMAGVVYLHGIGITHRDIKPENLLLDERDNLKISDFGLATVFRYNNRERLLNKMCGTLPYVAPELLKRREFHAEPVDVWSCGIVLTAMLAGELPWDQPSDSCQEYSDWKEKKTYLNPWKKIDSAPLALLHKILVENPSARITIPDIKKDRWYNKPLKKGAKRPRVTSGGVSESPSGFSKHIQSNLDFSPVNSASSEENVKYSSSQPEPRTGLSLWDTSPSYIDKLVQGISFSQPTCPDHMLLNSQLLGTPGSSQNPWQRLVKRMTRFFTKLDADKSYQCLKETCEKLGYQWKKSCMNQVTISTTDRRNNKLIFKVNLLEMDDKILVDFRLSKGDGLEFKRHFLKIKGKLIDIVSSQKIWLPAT
Chain of 5'-AMP-activated protein kinase catalytic subunit alpha-2 (P54646 whole entry, the tested form may be a part): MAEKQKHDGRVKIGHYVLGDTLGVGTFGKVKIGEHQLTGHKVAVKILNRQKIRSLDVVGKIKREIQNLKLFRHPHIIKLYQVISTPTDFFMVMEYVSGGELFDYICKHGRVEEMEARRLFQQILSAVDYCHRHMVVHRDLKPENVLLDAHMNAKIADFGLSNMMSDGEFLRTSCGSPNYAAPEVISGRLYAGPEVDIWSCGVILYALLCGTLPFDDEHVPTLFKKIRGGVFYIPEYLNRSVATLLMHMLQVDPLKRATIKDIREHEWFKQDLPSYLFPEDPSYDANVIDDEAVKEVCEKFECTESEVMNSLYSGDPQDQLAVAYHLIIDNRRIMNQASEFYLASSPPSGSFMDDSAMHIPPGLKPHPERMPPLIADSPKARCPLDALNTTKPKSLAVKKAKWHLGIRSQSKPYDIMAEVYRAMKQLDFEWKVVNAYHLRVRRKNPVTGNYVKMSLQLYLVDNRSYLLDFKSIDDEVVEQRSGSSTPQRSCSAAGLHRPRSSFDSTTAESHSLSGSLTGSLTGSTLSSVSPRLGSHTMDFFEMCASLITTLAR
Chain of Serine/threonine-protein kinase B-raf (P15056 whole entry, the tested form may be a part): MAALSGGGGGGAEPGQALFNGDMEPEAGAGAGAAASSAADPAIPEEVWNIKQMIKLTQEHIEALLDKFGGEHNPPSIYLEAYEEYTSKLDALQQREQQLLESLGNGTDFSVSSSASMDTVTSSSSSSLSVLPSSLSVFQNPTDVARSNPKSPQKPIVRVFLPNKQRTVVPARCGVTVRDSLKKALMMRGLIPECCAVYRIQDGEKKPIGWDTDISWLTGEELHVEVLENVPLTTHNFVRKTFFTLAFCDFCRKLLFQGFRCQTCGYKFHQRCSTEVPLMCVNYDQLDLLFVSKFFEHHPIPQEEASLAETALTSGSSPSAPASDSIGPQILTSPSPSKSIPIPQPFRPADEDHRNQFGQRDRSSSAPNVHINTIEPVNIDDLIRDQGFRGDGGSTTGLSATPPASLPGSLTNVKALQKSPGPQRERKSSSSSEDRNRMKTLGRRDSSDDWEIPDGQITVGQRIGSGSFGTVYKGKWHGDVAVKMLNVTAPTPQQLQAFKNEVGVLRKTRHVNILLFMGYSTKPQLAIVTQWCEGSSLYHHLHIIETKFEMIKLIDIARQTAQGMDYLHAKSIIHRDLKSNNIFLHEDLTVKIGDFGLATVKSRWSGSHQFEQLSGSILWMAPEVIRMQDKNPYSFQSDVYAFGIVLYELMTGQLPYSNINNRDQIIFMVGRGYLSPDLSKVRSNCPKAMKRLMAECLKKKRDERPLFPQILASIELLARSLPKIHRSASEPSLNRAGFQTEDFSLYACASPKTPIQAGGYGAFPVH
Chain of Interferon-induced, double-stranded RNA-activated protein kinase (P19525 whole entry): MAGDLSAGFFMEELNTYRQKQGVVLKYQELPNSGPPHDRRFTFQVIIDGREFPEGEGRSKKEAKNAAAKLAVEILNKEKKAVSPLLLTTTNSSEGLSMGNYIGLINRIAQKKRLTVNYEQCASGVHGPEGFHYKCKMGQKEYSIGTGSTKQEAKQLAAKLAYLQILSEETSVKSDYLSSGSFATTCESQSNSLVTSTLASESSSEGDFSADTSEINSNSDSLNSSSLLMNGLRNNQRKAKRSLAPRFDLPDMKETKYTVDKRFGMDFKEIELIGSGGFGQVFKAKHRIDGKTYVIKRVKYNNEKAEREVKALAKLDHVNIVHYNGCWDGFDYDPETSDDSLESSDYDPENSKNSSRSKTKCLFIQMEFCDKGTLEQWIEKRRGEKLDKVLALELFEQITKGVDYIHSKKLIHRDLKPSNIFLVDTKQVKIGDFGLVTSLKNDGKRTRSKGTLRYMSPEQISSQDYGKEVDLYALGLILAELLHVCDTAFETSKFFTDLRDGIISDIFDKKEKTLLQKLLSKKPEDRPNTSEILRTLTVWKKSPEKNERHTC
Chain of Serine/threonine-protein kinase Sgk1 (O00141 whole entry): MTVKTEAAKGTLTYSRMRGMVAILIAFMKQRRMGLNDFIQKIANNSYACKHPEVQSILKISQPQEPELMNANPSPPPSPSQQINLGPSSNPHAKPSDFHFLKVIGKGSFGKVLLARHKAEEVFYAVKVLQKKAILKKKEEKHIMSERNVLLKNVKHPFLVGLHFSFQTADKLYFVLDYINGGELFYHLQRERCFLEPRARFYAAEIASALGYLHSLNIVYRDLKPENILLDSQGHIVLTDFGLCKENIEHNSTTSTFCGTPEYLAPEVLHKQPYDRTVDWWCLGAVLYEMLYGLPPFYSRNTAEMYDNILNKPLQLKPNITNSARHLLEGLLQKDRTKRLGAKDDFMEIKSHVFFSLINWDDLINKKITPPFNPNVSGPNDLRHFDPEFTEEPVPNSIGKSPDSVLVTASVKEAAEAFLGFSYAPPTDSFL

Consider `CCOc1cc(N2CCC(O)CC2)ccc1Nc1ncc2c(n1)N(C)c1ccccc1C(=O)N2C`, for which the IC50 in data set [1], in data set [2], in data set [3], in data set [4] and in data set [5] was more than 50 µM throughout. In data set [6], the Vd came out at 3.4 L/kg. In addition, the inhibition in [7] is 10.2%; in data set [8] it was -4.8%; in data set [9], 2.3%; in data set [10], 12.7%; in data set [11] it was 7.6%; in [12], -7.5%. Also, in data set [13], the inhibition is -8.3%. Besides, the inhibition at 10 µM in data set [14] turned out to be 5.1%. Further, the Activity amounted to 235 U/L in data set [15] and 5.8 g/dL in [16].

As usually defined, the IC50 is the concentration that inhibits the measured activity by half. The low end stands for higher potency, the high end for lower potency. As usually defined, the inhibition is the change of the read-out against control, counted positive when it falls.
